# Shown is part of a subset that was picked to be rich in hits.
# Cardio protect – modulators protecting cardiomyocytes from myocardial damage | 360,000 compounds, 0.63% hits | H9c2 cardiomyocytes, H2O2 injury protection, ATPLite, 2 h | AID 588492 | protection from H2O2 cell death, % at 20 µM;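 active means compounds giving at least 50% protection of heart cells from peroxide-induced death in the single-dose screen, raw or plate-pattern-corrected value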;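 further: 0% = DMSO wells with peroxide and 100% = DMSO wells without peroxide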
# XBP1 UPR activ – activators of adaptive arm of unfolded protein response (XBP1). activation, % at 20 µM. AID 463104. 330,000 compounds, 0.33% hits. CHO-XBP1 luciferase reporter, IRE1-XBP1 UPR activation, luminescence; percent of tunicamycin response, DMSO as zero;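 active means versus positive control, 20 µM dose yields 30% or more activation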;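 further: 100% = tunicamycin at 10 µg/mL and 0% = DMSO only wells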
#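 incubation = overnight seeding at 37 °C, 6 h compound treatment at 37 °C | assay system = CHO-XBP1 cells stably carrying IRE1-XBP1-driven luciferase reporter | input = 1000 cells per well | detection = luciferase luminescence | dosing = single point, 20 µM final compound, 1% DMSO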
# CHOP inh – inhibitors of CHOP induction in ER stress response; CHO-K1 CHOP-promoter luciferase, tunicamycin-induced, 15-18 h; inhibition, % at 10 µM; 220,000 compounds, 3.8% hits; AID 2732;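 active means compounds that reduced the stress-induced luciferase reporter signal by more than about 70% of percent inhibition, limit read from the data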;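 further: 0% = tunicamycin plus vehicle and 100% = wells without tunicamycin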
# hiPSC survival – enhancers of human iPSC single-cell survival | hiPSC single-cell survival, ATPlite luminescence; 100% = ROCK inhibitor wells, 0% = DMSO | survival enhancement, % at 20 µM | 360,000 compounds, 0.044% hits | AID 602274; in the data active means survival enhancement above about 18%;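 further: cells exposed to compounds for 16 hours before the ATP read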
# UPR CHOP act – apoptotic UPR (CHOP) activation. AID 449763. CHO-CHOP luciferase reporter, luminescence; percent of tunicamycin response over DMSO baseline. activation, % at 10 µM. 330,000 compounds, 0.34% hits;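 active means at 10 µM dose, activation of 40% or more, normalized to positive control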;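 further: 100% = tunicamycin at 10 µg/mL and 0% = DMSO alone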
#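 Evaluation: % reporter activation, DMSO baseline versus tunicamycin full activation; System: CHO-CHOP luciferase reporter cell line; Input: 500 cells/well; Incubation: 6 h compound treatment, 37 °C; Measured by: Steady-Glo luciferase luminescence; Dosing: one dose, 10 µM in 0.5% DMSO; Buffer or medium: F12 medium, 10% FBS; Benchmarks: positive tunicamycin 10 µg/mL, negative DMSO alone.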
# * hit, by the source's call; . = no result given.
SMILES,Cardio protect,XBP1 UPR activ,CHOP inh,hiPSC survival,UPR CHOP act
CCc1nc(Nc2ccc(OC)c(OC)c2)c2nnn(Cc3ccccc3Cl)c2n1,-33,5,91*,2,1
COc1ccc(CN(C)C(=O)C(Cc2ccccc2)NC(=O)c2ccccc2)cc1F (stereo not given),50*,-4,.,3,1
Fc1ccc2[nH]c3c(N4CCc5ccccc5C4)ncnc3c2c1,-9,0,73*,0,8
Cc1nn(-c2nc3ccccc3[nH]2)c(=O)c2ccccc12,-23,.,98*,-3,.
Oc1c(Br)cc(Br)cc1C=Nc1ccc2[nH]ncc2c1,35,-5,61,0,-2
COc1ccccc1C(=O)Nc1ccc(N2CCN(C(C)=O)CC2)cc1,7,3,77*,-2,1
CC(=O)Nc1sc(N/N=C\c2ccc(O)cc2)nc1-c1cccs1,8,-3,-26,1,4
Cc1cc(Cl)ccc1Oc1nc(-c2ccccc2)ncc1S(C)(=O)=O,-4,0,79*,-1,-2
CN1CCN(CC(=O)Nc2ccccc2C(F)(F)F)CC1,3,1,.,0,1
N#Cc1c(Nc2ccc(F)cc2)sc(C(=O)c2ccc(F)cc2)c1N,-5,4,76*,1,-1
Cn1cnc(S(=O)(=O)N2CCCCC2c2cc(C(=O)NCc3ccc(Cl)c(Cl)c3)no2)c1 (stereo not given),-2,.,.,0,.
COc1ccccc1CC(=O)Nc1ccc(-c2noc(COc3ccc(Br)cc3)n2)cc1,-10,25,-5,3,9
Cc1cccc(C(=O)NCCNc2nc3cc(C)c(C)cc3cc2C)c1,-10,1,76*,0,-1
Cc1ccc(C)c(S(=O)(=O)N/N=C/c2cccnc2)c1,2,-2,72*,-1,1
Oc1c(Br)cc(Br)cc1/C=N/c1nccs1,57*,0,.,0,2
C[C@@H]1CN([C@H](C)CO)C(=O)c2cc(C3=CCCCC3)cnc2O[C@@H]1CN(C)Cc1ccccc1C(=O)O,-2,.,.,-2,.
Cc1ccc2c(c1)N(CCC(=O)NCc1cccs1)C(=O)C(C)O2 (stereo not given),0,-2,74*,1,1
CC(C)(C)CN1CCN(Cc2cccnc2)CC1CCO (stereo not given),-3,-3,.,-1,2
COc1cc(-c2cc(NC=O)c3ncc(-c4ccc(C(C)=O)cc4)n3c2)cc(OC)c1OC,81*,.,.,5,.
COc1cccc(-c2cnc3c(NC=O)cc(-c4ccccc4)cn23)c1,6,.,.,-3,.
C[C@H]1CC2C3CCC4=CC(=O)C=C[C@]4(C)[C@@]3(Cl)[C@@H](O)C[C@]2(C)[C@@]1(O)C(=O)CO (stereo not given in full),.,.,7,.,.
Clc1cc(Cl)c(OCc2nc(-c3ccccn3)no2)cc1Cl,-7,2,96*,-1,1
COCCN1C[C@@H](CO)O[C@@H](n2cnc3c(NCCCO)ncnc32)C1,3,.,.,1,.
Cc1cc2oc(=O)cc(CN3CCC(C)CC3)c2cc1Cl,-12,4,85*,1,9
COc1ccc(-c2cc(C(F)(F)F)c3c(N)c(C(=O)NCCSC)sc3n2)cc1,8,55*,.,0,1
SMILES,Cardio protect,XBP1 UPR activ,CHOP inh,hiPSC survival,UPR CHOP act
COc1ccc(S(=O)(=O)Nc2ccc(CC#N)cc2)cc1,-1,0,2,2,1
NC(=O)c1ccc(NC(=O)COc2cccc3c2CCNC3=O)cc1,79*,-1,.,0,2
O=C(NCCc1ccccc1)C1Cc2c(-c3ccc4c(c3)OCO4)ccnc2O1 (stereo not given),5,.,.,-2,.
COc1cc(C(=O)O)ccc1Cl,5,0,-3,1,0
CCOC(=O)c1c(C)oc2c1c(C=NCCO)c(O)c1ccccc12,-29,.,50,-3,.
COc1ccccc1NC(=O)COc1ccccc1,-7,2,-10,-1,0
C[C@H]1CN(CCc2ccccc2)C(=O)[C@@H]1CC(=O)Nc1ccccc1,-4,.,.,-1,.
CC(=O)Oc1ccc2nc(-c3ccc(Br)o3)oc(=O)c2c1,1,-3,.,3,-1
O=C(CSc1nc2cc3ccccc3cc2[nH]1)Nc1ccc(F)cc1,-12,4,81*,-4,2
Cc1ccc(NS(=O)(=O)c2ccc(NC(=O)C(C)Sc3ccc(Cl)cc3)cc2)c(C)c1 (stereo not given),-22,-2,83*,0,-3
Cc1ccc2nc(NC(=O)CCCC(=O)O)sc2c1,-14,-5,82*,-1,-7
CC(C)[C@H](NC(=O)c1ccccc1Cl)C(=O)OCC(=O)NCc1ccc2c(c1)OCO2,1,1,.,0,0
CC(C)OC(=O)c1sc2nc(-c3ccccc3)ccc2c1N,-13,-1,83*,-3,-1
CCOC(=O)C1=C(C)NC(C)=C(C(=O)OCC)C1C(=O)OCC(=O)NC1CCCCC1,83*,-4,.,0,1
CCc1nc2ccc(C(=O)NCCCn3ccnc3)cn2c1N(C)Cc1nccs1,15,.,.,-2,.
CC(NC(=O)COC(=O)c1cn(-c2ccccc2)nc1-c1cccs1)c1ccccc1 (stereo not given),6,0,90*,0,3
CC(C)Cc1cc(C(=O)Nc2sc3c(c2C#N)CCC3)no1,-17,1,10,6,-1
CCn1c(C)cc(/C=C2\NC(=O)N(CC(=O)Nc3cccc(C)c3)C2=O)c1C,0,2,81*,2,3
O=C(COC(=O)c1ccc([N+](=O)[O-])o1)Nc1cccc(S(=O)(=O)N2CCOCC2)c1,45,2,21,1,4
O=C1N/C(=N\N=C\c2cccs2)SC1Cc1ccc(Cl)cc1Cl (stereo not given),12,2,44,0,1
NC(N)=N/N=C/c1cc([N+](=O)[O-])ccc1O,7,-1,-6,-1,1
O=C(Nc1ccc(Br)cc1)c1cccn1-c1ncc(C(F)(F)F)cc1Cl,-5,-3,95*,-2,0
CCOC(=O)CSc1c(-c2cccs2)[nH]c2ccccc12,-3,-1,-23,-2,0
COc1cc(CNC2CCCC2)cc(Cl)c1OCc1ccccc1F,9,2,79*,-1,-1
COc1cc(Nc2nc3ccccc3n3nnnc23)cc(OC)c1OC,68*,3,9,2,3
